# Compound activity as filed in PubChem BioAssay.
# OX1R antag-1: OX1R (human) antagonism. O43613. OX1R-expressing cells, FRET antagonist read-out. inhibition, % at 6.6 µM. 330,000 compounds, 1.8% hits. AID 485270; in the data active = inhibition mostly above about 38%, no sharp cut-off; inactive = mostly below about 40%;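 note: 0% = agonist challenge alone and 100% = reference antagonist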
# Target sequence (O43613 whole entry, looked up): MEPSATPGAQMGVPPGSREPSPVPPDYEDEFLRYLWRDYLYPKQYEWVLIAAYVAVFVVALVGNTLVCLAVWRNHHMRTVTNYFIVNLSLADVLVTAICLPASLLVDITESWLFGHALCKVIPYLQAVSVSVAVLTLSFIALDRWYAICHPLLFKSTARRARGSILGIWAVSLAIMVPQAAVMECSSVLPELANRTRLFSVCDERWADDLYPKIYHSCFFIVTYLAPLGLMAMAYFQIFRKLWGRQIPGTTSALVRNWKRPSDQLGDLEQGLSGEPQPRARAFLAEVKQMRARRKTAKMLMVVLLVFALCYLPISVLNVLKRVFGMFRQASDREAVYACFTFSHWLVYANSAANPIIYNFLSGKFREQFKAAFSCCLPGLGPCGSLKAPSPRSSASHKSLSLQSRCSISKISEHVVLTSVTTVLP
# CHO parental Ca: signal in parental CHO cells, OX1R antagonist counter-screen. parental CHO-K1, ATP-induced calcium, Fluo-8 fluorescence. inhibition, % at 5.6 µM. 330,000 compounds, 0.63% hits;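 active = inhibition above that plate's mean sample inhibition plus 3 SD, cut at about 26% in these data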;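 note: 0% = ATP-challenged DMSO wells and 100% = DMSO wells without ATP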
#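 Test system: untransfected parental CHO cell line. Compound: one dose, 5.6 µM nominal. Detection: intracellular calcium via Fluo-8 no-wash fluorescent dye. Measure: % inhibition. Benchmarks: ATP-challenged DMSO wells low, unchallenged DMSO wells high.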
# GalR3 antag: human GalR3 antagonism; HEK293 GalR3-CNG cAMP membrane potential fluorescence; galR3 body fused to GalR1 C-terminus; inhibition, % at 3 µM; 360,000 compounds, 0.44% hits; AID 651719;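 active = inhibition above the screen-wide average plus 3 SD, cut at about 13% in these data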;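 note: forskolin and galanin both at EC90 stimulate the cells; cAMP rise reported by CNG channel membrane potential dye signal; 0% = forskolin plus galanin with DMSO and 100% = forskolin alone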
# TAAR1 antag: antagonists of human TAAR1; Q96RJ0; inhibition, % at 3 µM; 360,000 compounds, 1.5% hits; CHO RD-HGA16 TAAR1, Fluo-8 calcium fluorescence, antagonist;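 active = inhibition above a per-plate cutoff, the mean inhibition of test compounds on that plate plus 3 SD, cut at about 49% in these data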;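 note: 0% = DMSO plus EC80 beta-PEA response and 100% = DMSO alone without agonist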
#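 Material: CHO RD-HGA16 cells bearing hTAAR1; compound dosing: one-point dosing, 3 µM nominal final; schedule: dye loading 75 min at 37 °C, then 30 min room temperature; measured by: calcium fluorescence with Fluo-8; control set: vehicle and agonist controls; replication: n of 1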
# OX1R antag-2: human HCRTR1 antagonism | AID 434989 | 330,000 compounds, 0.43% hits | CHO/OX1R cells, Fluo-8 calcium fluorescence, orexin A | O43613 | inhibition, % at 5 µM;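 active = inhibition above its plate's threshold, mean inhibition of all tested compounds on the plate plus 3 SD, cut at about 37% in these data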;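 note: 0% = orexin A challenge wells and 100% = SB-334867-A antagonist wells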
# TAAR1 ag: agonists of human TAAR1; Q96RJ0; CHO RD-HGA16 TAAR1, Fluo-8 calcium fluorescence; vehicle wells 0%, saturating PEA agonist 100%; activation, % at 3 µM; 360,000 compounds, 0.99% hits; AID 624467;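 active = activation above the mean activation of all test compounds in the run plus 3 SD, cut at about 38% in these data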
#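 System: CHO RD-HGA16 cells carrying human TAAR1 plus Gα16; Incubation: 17-24 h seeding, 75 min 37 °C dye, 30 min RT; Measured by: Fluo-8 fluorescence, 5 s baseline then 140 s kinetic read; Control set: DMSO and PEA EC100; Replication: single well for each compound.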
# An asterisk follows results filed as active; nt = no result given. Compounds with a hit are over-represented: about 4.3% of the library has one in this group of screens.
SMILES,OX1R antag-1,CHO parental Ca,GalR3 antag,TAAR1 antag,OX1R antag-2,TAAR1 ag
COc1ccc(-c2cc3c(=O)n(CC(=O)NCCCN4CCN(Cc5ccccc5)CC4)ncn3n2)cc1,13,25,-7,-8,-5,0
Cc1nc(Nc2ccc3c(c2)OCCO3)c2oc3ccccc3c2n1,55*,-32,-3,-1,-24,-1
O=C(NC1CC1)c1sc2cc([N+](=O)[O-])ccc2c1Cl,69*,1,3,-13,-4,1
COc1ccccc1CCNC(=O)Cn1ccc2cc(S(=O)(=O)N3CCCC3)ccc21,55*,-3,-6,-11,19,4
COc1ccccc1NS(=O)(=O)c1cccc(C(=O)N2CCCCCC2)c1,nt,nt,-3,10,nt,1
CCCN1C(=O)C(=O)c2cc(Cl)ccc21,49*,-11,-7,17,3,-1
O=[N+]([O-])c1ccc(C[n+]2cccc3c4ccccc4ccc32)cc1,49*,-2,0,7,-6,6
CCC(C)N=CC1=C(O)CC(c2ccccc2)CC1=O (stereo not drawn),20,-4,-5,14,-24,1
C/C(Cl)=C\Cn1c(NCCc2ccccc2)nc2c1c(=O)n(C)c(=O)n2C,7,0,-10,-31,-23,4
Cc1c(NC(=O)c2ccccc2N(C)S(=O)(=O)c2ccccc2)c(=O)n(-c2ccccc2)n1C,41*,-11,0,-3,-12,2
O=C(OCc1nc2scc(-c3ccccc3)c2c(=O)[nH]1)c1ccco1,25,-10,-1,24,-15,5
Cc1cccc(-c2noc(CN(C(=O)c3ccc4c(c3)OCO4)C(C)C)n2)c1,69*,-20,-5,6,10,7
CCN(c1ccccc1)S(=O)(=O)c1ccc(C(=O)NCCCN2CCOCC2)cc1,6,-15,-8,2,-13,3
CC(C)C[C@H](NC(=O)c1[nH]cnc1C(=O)Nc1ccc(CNC(=O)OC(C)(C)C)cc1)C(=O)OCc1ccccc1,11,-3,-5,53*,-20,16
COc1ccc2nc(C(c3ccc(C)cc3)n3c(-c4ccccc4Br)nc4ccccc43)[nH]c2c1 (stereo not drawn),nt,nt,-5,-11,nt,2
CC(=O)c1c(COC(=O)c2ccncc2)nc2ccccc2[n+]1[O-],68,0,6,-20,-17,6
O=C(COC(=O)c1ccc2c(c1)OCCO2)NCc1ccc(Cl)cc1,nt,nt,-7,-23,nt,0
CCOc1ccc(CCNC(=O)CS(=O)Cc2nc(-c3ccccc3C)oc2C)cc1OCC (stereo not drawn),57*,-25,7,-29,16,-2
CC(C)c1ccc(OCC(O)CNC(C)c2ccccc2)cc1 (stereo not drawn),9,-7,-11,-4,-17,57*
CC(OC(=O)c1n[nH]c2ccccc12)C(=O)Nc1ccccc1[N+](=O)[O-] (stereo not drawn),36*,-25,-6,5,12,7
COc1ccc(-n2nc3ccccc3n2)cc1,0,-14,-4,10,-9,-2
COc1cccc(CNC(=O)CSc2ccc(-c3cccs3)nn2)c1,58*,-10,-3,-9,-16,3
O=C(NCC1COc2ccccc2O1)c1ccc(F)c(S(=O)(=O)N2CCOCC2)c1 (stereo not drawn),nt,nt,-4,2,nt,2
COCCn1nnnc1C(c1ccccc1)N1CCN(C(=O)c2ccco2)CC1 (stereo not drawn),12,-10,-8,7,-13,2
COc1cc(/C=C/C(=O)c2ccc3c(c2)OCO3)cc(Cl)c1O,13,44*,-6,43,49*,56*
O=[N+]([O-])c1ccc(NC(=S)NCCc2ccccc2)cc1,47*,51*,-6,-6,6,14
NC(CCc1ccccc1)c1csc(NC(=O)NCCc2ccccc2)n1 (stereo not drawn),nt,nt,-10,46,nt,26
Cc1ccc(C)c(NC(=O)Nn2cnnc2)c1,14,3,-2,-9,8,1
O=C(Nc1ccc(Cl)cc1)Nc1nc(-c2ccccc2O)cs1,46,74*,-1,4,41*,11
